Data published in ChEMBL document CHEMBL5338787, “Discovery of Novel Bruton's Tyrosine Kinase PROTACs with Enhanced Selectivity and Cellular Efficacy” (J Med Chem, 2023).
Calls of active or inactive are those of the source. The rule behind the calls is not given here.

What was measured:
Type in all cases: cell-based
[1] = biological target: Tyrosine-protein kinase CSK (Homo sapiens) (UniProt P41240); assay: Degradation of CSK in human TMD8 cells by measuring protein level at 111 nM for 6 hrs using label free proteomic analysis
Outline: (§1)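 TMD8 cells (2 × 10^6) given 111 nM or DMSO for 6 h in duplicate. Lysed in 5% SDS/50 mM TEAB pH 8.5. 200 μg protein reduced (10 mM DTT, 55 °C, 30 min), alkylated (50 mM iodoacetamide), S-Trap processed, then LC-MS/MS. Label-free matched-peptide quantitation against DMSO, human UniProt; Benjamini–Hochberg-corrected p-values.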

[2] = biological target: T1, Tyrosine-protein kinase BAZ1B (Homo sapiens) (UniProt Q9UIG0); assay: Degradation of BAZ1B in human TMD8 cells by measuring protein level at 111 nM for 6 hrs using label free proteomic analysis; outline: as §1
T1 sequence (whole entry): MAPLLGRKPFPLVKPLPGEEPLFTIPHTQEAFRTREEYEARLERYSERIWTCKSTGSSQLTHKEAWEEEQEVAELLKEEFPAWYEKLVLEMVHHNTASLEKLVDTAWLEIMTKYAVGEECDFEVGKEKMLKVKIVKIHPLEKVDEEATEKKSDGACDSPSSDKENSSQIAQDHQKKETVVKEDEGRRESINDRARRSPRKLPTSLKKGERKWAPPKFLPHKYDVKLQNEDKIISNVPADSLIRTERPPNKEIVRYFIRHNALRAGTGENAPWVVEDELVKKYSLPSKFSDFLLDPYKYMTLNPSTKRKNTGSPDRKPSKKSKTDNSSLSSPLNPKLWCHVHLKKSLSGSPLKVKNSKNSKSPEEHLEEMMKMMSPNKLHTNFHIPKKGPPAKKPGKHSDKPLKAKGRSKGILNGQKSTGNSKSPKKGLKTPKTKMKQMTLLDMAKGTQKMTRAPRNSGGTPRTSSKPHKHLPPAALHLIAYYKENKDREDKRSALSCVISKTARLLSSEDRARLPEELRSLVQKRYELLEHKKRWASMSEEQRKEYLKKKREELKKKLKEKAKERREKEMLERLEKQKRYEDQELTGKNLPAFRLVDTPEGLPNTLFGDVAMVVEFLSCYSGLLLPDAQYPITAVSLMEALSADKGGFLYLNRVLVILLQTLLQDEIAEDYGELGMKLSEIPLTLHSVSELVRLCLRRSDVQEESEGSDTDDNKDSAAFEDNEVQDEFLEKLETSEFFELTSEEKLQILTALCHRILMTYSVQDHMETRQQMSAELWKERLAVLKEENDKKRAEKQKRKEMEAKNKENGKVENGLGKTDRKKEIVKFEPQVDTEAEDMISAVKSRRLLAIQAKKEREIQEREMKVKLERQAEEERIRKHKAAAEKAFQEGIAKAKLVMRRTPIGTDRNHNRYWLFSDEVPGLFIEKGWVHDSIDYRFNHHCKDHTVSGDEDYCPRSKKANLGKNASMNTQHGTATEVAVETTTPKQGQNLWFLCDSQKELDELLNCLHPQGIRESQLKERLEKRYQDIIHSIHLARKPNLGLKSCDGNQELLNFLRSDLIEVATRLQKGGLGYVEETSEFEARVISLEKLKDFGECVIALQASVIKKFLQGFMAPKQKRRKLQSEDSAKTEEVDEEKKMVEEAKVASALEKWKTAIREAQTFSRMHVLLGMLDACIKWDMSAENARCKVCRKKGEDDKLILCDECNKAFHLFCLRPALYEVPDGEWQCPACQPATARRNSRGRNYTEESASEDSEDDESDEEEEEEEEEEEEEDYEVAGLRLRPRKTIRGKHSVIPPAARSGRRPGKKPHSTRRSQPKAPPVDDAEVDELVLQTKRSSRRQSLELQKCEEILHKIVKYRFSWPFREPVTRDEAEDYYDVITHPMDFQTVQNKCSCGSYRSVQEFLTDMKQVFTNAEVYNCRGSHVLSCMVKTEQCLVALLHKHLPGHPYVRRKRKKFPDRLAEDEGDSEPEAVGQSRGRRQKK

[3] = biological target: Tyrosine-protein kinase FRK (Homo sapiens) (UniProt P42685); assay: Degradation of FRK in human TMD8 cells by measuring protein level at 111 nM for 6 hrs using label free proteomic analysis; outline: as §1
[4] = biological target: Zinc finger protein Aiolos (Homo sapiens) (UniProt Q9UKT9); assay: Degradation of IKZF3 in human TMD8 cells by measuring protein level at 111 nM for 6 hrs using label free proteomic analysis; outline: as §1
[5] = biological target: T2, Zinc finger protein 280D (Homo sapiens) (UniProt Q6N043); assay: Degradation of […] in human TMD8 cells by measuring protein level at 111 nM for 6 hrs using label free proteomic analysis; outline: as §1
T2 sequence (whole entry): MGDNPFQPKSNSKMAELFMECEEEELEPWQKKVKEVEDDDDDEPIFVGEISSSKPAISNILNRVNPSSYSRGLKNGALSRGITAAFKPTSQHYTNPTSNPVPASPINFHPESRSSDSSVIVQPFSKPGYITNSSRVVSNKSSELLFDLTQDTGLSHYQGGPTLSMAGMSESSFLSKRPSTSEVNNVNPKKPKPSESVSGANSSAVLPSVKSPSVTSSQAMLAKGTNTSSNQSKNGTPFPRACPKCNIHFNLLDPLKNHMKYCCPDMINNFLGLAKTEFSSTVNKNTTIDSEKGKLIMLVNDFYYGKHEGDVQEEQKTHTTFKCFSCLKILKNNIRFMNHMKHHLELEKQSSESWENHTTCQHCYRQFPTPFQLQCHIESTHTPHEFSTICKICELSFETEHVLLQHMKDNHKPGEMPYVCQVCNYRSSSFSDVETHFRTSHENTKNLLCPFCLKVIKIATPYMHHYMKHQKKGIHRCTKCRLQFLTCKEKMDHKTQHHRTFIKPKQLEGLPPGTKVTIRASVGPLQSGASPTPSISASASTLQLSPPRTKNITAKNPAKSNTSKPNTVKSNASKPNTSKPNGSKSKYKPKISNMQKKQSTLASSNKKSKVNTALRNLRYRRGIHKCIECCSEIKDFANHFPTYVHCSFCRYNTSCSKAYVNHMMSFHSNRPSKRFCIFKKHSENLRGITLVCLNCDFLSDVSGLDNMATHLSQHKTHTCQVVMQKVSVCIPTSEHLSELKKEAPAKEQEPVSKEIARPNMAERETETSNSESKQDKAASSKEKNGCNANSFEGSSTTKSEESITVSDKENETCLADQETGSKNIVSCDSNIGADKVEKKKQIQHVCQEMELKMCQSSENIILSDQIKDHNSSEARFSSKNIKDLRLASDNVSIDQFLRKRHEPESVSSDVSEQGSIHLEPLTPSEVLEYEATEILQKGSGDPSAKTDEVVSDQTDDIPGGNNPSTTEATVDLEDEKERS

[6] = biological target: Tyrosine-protein kinase Lyn (Homo sapiens) (UniProt P07948); assay: Degradation of LYN in human TMD8 cells by measuring protein level at 111 nM for 6 hrs using label free proteomic analysis; outline: as §1
[7] = biological target: Tyrosine-protein kinase HCK (Homo sapiens) (UniProt P08631); assay: Degradation of HCK in human TMD8 cells by measuring protein level at 111 nM for 6 hrs using label free proteomic analysis; outline: as §1
Tyrosine-protein kinase HCK (Homo sapiens), sequence (P08631 2-526 limits assumed): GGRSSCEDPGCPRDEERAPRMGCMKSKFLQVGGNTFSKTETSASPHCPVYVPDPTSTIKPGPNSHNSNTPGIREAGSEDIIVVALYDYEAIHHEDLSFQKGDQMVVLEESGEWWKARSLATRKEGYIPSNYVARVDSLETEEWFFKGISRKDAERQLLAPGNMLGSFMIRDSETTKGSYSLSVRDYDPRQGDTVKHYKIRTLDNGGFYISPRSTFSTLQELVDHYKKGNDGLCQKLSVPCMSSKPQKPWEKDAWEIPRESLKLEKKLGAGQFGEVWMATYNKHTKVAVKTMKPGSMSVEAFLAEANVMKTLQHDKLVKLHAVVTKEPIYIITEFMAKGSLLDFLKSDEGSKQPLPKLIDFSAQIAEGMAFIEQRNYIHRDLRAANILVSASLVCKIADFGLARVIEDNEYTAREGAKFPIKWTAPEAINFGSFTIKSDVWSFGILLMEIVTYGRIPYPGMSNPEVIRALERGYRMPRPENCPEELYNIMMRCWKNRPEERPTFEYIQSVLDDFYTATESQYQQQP

Tyrosine-protein kinase CSK (Homo sapiens), sequence (P41240 2-450 limits assumed): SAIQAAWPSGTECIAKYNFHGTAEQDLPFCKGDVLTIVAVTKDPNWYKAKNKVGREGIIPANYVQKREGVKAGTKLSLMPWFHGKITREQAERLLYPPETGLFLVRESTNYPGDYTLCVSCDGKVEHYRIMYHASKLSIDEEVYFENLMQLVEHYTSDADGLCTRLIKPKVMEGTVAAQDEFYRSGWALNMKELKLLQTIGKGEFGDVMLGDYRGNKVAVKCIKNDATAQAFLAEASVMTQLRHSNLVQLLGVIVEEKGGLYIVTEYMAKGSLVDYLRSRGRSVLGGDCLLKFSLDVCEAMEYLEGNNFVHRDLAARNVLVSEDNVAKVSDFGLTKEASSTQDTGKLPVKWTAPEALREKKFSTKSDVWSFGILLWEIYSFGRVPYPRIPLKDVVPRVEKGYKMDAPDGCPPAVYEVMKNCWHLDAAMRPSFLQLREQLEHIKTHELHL
Tyrosine-protein kinase FRK (Homo sapiens), sequence (P42685 whole entry): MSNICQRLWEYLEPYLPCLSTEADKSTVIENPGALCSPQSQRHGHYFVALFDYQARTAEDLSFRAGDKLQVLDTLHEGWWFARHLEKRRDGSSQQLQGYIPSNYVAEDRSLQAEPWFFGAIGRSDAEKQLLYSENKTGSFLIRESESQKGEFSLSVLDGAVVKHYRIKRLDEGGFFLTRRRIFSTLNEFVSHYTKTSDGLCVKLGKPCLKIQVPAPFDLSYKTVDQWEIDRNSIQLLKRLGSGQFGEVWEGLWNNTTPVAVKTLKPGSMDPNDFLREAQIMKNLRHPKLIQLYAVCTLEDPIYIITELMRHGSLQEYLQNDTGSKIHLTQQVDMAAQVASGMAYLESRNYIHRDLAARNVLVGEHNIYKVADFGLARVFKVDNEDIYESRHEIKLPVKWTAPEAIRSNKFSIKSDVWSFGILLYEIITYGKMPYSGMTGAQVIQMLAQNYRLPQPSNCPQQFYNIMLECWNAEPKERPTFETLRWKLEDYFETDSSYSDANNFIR
Tyrosine-protein kinase Lyn (Homo sapiens), sequence (P07948 2-512 limits assumed): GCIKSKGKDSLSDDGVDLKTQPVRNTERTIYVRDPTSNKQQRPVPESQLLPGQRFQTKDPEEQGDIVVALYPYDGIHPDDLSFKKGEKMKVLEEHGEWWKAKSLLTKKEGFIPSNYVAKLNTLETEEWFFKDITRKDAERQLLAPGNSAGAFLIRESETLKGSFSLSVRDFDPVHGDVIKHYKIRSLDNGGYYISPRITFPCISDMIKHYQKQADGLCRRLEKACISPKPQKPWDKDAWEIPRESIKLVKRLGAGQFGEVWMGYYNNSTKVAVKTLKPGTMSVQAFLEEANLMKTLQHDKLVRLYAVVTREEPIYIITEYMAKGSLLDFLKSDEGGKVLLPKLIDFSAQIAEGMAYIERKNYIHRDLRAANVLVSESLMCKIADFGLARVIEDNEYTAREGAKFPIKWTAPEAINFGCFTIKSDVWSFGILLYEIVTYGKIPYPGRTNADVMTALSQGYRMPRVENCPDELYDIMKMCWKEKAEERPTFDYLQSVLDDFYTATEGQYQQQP
Zinc finger protein Aiolos (Homo sapiens), sequence (Q9UKT9 whole entry): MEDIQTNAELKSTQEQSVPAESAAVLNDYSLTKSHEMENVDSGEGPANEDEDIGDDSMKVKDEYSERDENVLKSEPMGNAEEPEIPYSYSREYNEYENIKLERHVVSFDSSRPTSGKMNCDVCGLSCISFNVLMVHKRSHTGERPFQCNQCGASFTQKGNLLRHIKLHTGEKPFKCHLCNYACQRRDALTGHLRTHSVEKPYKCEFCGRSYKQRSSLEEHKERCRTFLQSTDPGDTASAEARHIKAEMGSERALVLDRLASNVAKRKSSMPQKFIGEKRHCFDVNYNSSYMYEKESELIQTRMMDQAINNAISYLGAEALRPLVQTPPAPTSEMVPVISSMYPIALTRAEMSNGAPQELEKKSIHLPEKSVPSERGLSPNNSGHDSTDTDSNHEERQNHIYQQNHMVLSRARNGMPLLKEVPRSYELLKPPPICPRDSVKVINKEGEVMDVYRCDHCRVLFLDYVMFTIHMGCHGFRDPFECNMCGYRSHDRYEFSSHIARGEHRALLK

| Structure (SMILES) | Activity [1] | Activity [2] | Activity [3] | Activity [4] | Activity [5] | Activity [6] | Activity [7] |
| --- | --- | --- | --- | --- | --- | --- | --- |
| C[C@H]1CN(C(=O)CNc2cccc3c2C(=O)N(C2CCC(=O)NC2=O)C3=O)CCN1c1ccc(Nc2cc(-c3ccnc(N4CCn5c(cc6c5CC(C)(C)C6)C4=O)c3CO)cn(C)c2=O)nc1 (some centres undefined) | inactive | inactive | inactive | Active | Active | inactive | inactive |
| C[C@H]1CN(C(=O)COc2cccc3c2C(=O)N(C2CCC(=O)NC2=O)C3=O)CCN1c1ccc(Nc2cc(-c3ccnc(N4CCn5c(cc6c5CC(C)(C)C6)C4=O)c3CO)cn(C)c2=O)nc1 (some centres undefined) | inactive | inactive | inactive | inactive | Active | inactive | inactive |
